Assay [1] has as its system HT-29. In words: Cytotoxicity against human HT-29 cells after 3 days by mitochondrial transmembrane potential assay. It counts as functional, cell-based. As to conditions: HT-29, 72 h.
Assay [2] has as its system HT-29. In words: Cytotoxicity against human HT-29 cells after 3 days by sulforhodamine B assay. It counts as functional, cell-based. Conditions: HT-29, 72 h. For orientation: Sulforhodamine B stains cellular protein and so reports cell mass.
The test system of another assay is MDA-MB-435. In words: Antitumor activity against human MDA-MB-435 cells xenografted in immunodeficient NCr nu/nu mouse assessed as inhibition of tumor growth at 0.5 to 10 mg/kg, ip dosed as four daily injections on day 3,4,5 and 6 followed by fiber retrieval on day 7 by in-vivo hollow fiber assay. It counts as functional, organism-based. Put shortly:
(§1)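 Murine hollow fiber model, ip route; fibers loaded per fiber with HT29 1 × 10⁶, MCF-7 5 × 10⁶, or MDA-MB-435 1 × 10⁶ cells. Dosing 0.5 to 10 mg/kg per day for four days in 5% EtOH/5% Tween 80 in physiologic saline; paclitaxel positive control at 2.0 mg/kg per day for four days. Proliferation inhibition assessed in each cell type.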
A general note: In xenograft studies the graft and the host belong to different species.

The test system of assay [3] is HT-29. In words: Antitumor activity against human HT-29 cells xenografted in immunodeficient NCr nu/nu mouse assessed as inhibition of tumor growth at 0.5 to 10 mg/kg, ip dosed as four daily injections on day 3,4,5 and 6 followed by fiber retrieval on day 7 by in-vivo hollow fiber assay. It counts as functional, organism-based. In outline: as §1
For the next assay, the system named is MCF7. Kind of assay: Antitumor activity against human MCF7 cells xenografted in immunodeficient NCr nu/nu mouse assessed as inhibition of tumor growth at 0.5 to 10 mg/kg, ip dosed as four daily injections on day 3,4,5 and 6 followed by fiber retrieval on day 7 by in-vivo hollow fiber assay. It counts as functional, organism-based. Put shortly:
as §1

Calls of active or inactive are those of the source. The calls are words filed in the database; no cut-off is given here. Where only a bound is given, the exact number is not on record here.

Take `C=C(C)[C@@H](O)[C@H]1C[C@](C)(O)[C@H]2[C@@H](C[C@@]3(C)[C@@H]4CC=C5[C@@H](CC[C@H](O)C5(C)C)[C@]4(C)C(=O)C[C@]23C)O1` [ELAEOCARPUCIN B]: the IC50 was above 20000 nM with HT-29 [1] and above 10000 nM in the assay with HT-29 [2].
`CC(C)=C[C@@H]1O[C@@H]2C[C@@]3(C)[C@@H]4CC=C5[C@@H](CC[C@H](O)C5(C)C)[C@]4(C)C(=O)C[C@]3(C)[C@H]2[C@@](C)(O)[C@@H]1O` [ELAEOCARPUCIN G] yielded a 50% inhibitory concentration (IC50) in the assay on HT-29 [2] of 2900 nM.
In the case of `C=C(C)[C@H](O)[C@H]1C[C@](C)(O)[C@H]2[C@@H](C[C@@]3(C)[C@@H]4CC=C5[C@@H](CC[C@H](O)C5(C)C)[C@]4(C)C(=O)C[C@]23C)O1` [ELAEOCARPUCIN A], the concentration for half-maximal inhibition (IC50) with HT-29 [1] is above 20000 nM; with HT-29 [2], above 10000 nM.
With `CC(C)(O)/C=C/C(=O)[C@](C)(O)[C@H]1[C@H](O)C[C@@]2(C)[C@@H]3CC=C4[C@@H](C[C@H](O)C(=O)C4(C)C)[C@]3(C)C(=O)C[C@]12C` [CUCURBITACIN D], the IC50 in the assay with HT-29 [1] was above 20000 nM; in the assay on HT-29 [2] it was 120 nM.
`C/C(C=O)=C\[C@H]1C[C@](C)(O)[C@H]2[C@@H](C[C@@]3(C)[C@@H]4CC=C5[C@@H](CC[C@H](O)C5(C)C)[C@]4(C)C(=O)C[C@]23C)O1` [ELAEOCARPUCIN E] displayed a half-inhibitory concentration (IC50) with HT-29 [2] above 10000 nM.
Turning to `C=C(C)C(=O)[C@H]1C[C@](C)(O)[C@H]2[C@@H](C[C@@]3(C)[C@@H]4CC=C5[C@@H](CC[C@H](O)C5(C)C)[C@]4(C)C(=O)C[C@]23C)O1` [ELAEOCARPUCIN D], the IC50 in the assay with HT-29 [2] is 5600 nM.
Consider `CC(=O)OC(C)(C)/C=C/C(=O)[C@](C)(O)[C@H]1[C@H](O)C[C@@]2(C)[C@@H]3CC=C4[C@@H](C[C@H](O)[C@@H](O)C4(C)C)[C@]3(C)C(=O)C[C@]12C`, for which the IC50 with HT-29 [2] was determined as 540 nM.
As to `CC(C)(O)/C=C/C(=O)[C@](C)(O)[C@H]1[C@H](O)C[C@@]2(C)[C@@H]3CC=C4[C@@H](CC(=O)[C@H](O)C4(C)C)[C@]3(C)C(=O)C[C@]12C`, the results for the IC50 in the assay on HT-29 [1] and in the assay on HT-29 [2] were above 20000 nM and 39 nM, respectively.
As for `C/C(=C\[C@H]1C[C@](C)(O)[C@H]2[C@@H](C[C@@]3(C)[C@@H]4CC=C5[C@@H](CC[C@H](O)C5(C)C)[C@]4(C)C(=O)C[C@]23C)O1)CO` [ELAEOCARPUCIN C], the concentration for half-maximal inhibition (IC50) was above 20000 nM in the assay on HT-29 [1] and 410 nM in the assay with HT-29 [2]. The inhibition result in the assay with MDA-MB-435, in the assay with HT-29 [3] and in the assay on MCF7 was “inactive” each time.
Take `CC(C)(O)C[C@H]1C[C@](C)(O)[C@H]2[C@@H](C[C@@]3(C)[C@@H]4CC=C5[C@@H](CC[C@H](O)C5(C)C)[C@]4(C)C(=O)C[C@]23C)O1` [ELAEOCARPUCIN F]: the results for the half-inhibitory concentration (IC50) with HT-29 [1] and with HT-29 [2] were above 20000 nM and above 10000 nM, respectively.
Turning to `CC(C)=C[C@H]1C[C@](C)(O)[C@H]2[C@@H](C[C@@]3(C)[C@@H]4CC=C5[C@@H](CC[C@H](O)C5(C)C)[C@]4(C)C(=O)C[C@]23C)O1`, the IC50 was above 20000 nM in the assay with HT-29 [1] and above 10000 nM in the assay on HT-29 [2].
As for `CC(C)(O)/C=C/C(=O)[C@](C)(O)[C@H]1[C@H](O)C[C@@]2(C)[C@@H]3CC=C4[C@@H](C=C(O)C(=O)C4(C)C)[C@]3(C)C(=O)C[C@]12C` [CUCURBITACIN I], the midpoint of inhibition in the assay with HT-29 [2], the IC50, lay at 190 nM.
In the assay on HT-29 [2], `CC(=O)O[C@H]1C(=O)[C@@]2(C)[C@H]([C@H](OC(=O)c3ccccc3)[C@]3(O)C[C@H](OC(=O)[C@H](O)[C@@H](NC(=O)c4ccccc4)c4ccccc4)C(C)=C1C3(C)C)[C@]1(OC(C)=O)CO[C@@H]1C[C@@H]2O` [PACLITAXEL] returned an IC50 of 6 nM.
For the compound `CC(C)=C[C@H]1C[C@](C)(O)[C@H]2[C@@H](C[C@@]3(C)[C@@H]4C(=O)C=C5[C@@H](CC[C@H](O)C5(C)C)[C@]4(C)C(=O)C[C@]23C)O1` [ELAEOCARPUCIN H], 2700 nM corresponded to half-maximal inhibition with HT-29 [2] (IC50).

Broadly, the IC50 is the point on the concentration scale where inhibition reaches its midpoint. Read a high IC50 as lower potency.
